Laboratory results published in PubChem BioAssay AID1556 (The Scripps Research Institute Molecular Screening Center, 2009).
The campaign covered roughly 290,000 compounds. About 1,300 (0.45%) were called active. Shown is part of a subset that was picked to be rich in actives. A number with no mark means an inactive call.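 How the source made its calls: active means inhibition above the mean plus 3 SD of all compounds in the same screening run (cut at about 4.5% in these data); inactive means the rest.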

What follows are compounds tested on metallo-beta-lactamase IMP-1 (Pseudomonas aeruginosa) (assay: IMP-1 metallo-beta-lactamase inhibitors, primary screen, biochemical, epi-absorbance readout, Pseudomonas aeruginosa enzyme (AID 1556;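 further: 0% = IMP-1 with DMSO and 100% = DMSO wells lacking enzyme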)). Conditions: purified IMP-1, nitrocefin hydrolysis, epi-absorbance fluorescence; at 5.6 µM; stronger effect = higher value.
Method in brief: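 System: Purified recombinant IMP-1 metallo-beta-lactamase enzyme | Measured by: Fluorescence quenching readout, ex 480/em 530 nm | Replication: Singlicate | Incubation: 15 min preincubation plus 25 min reaction at 25 °C | Evaluation: Percent inhibition from optical density relative to buffer-blank wells | Benchmarks: DMSO with and without IMP-1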

Compared with COCCOC(=O)C1=C(C)NC(=O)NC1c1ccc(Cl)cc1 (stereo unspecified), CC1=C(C(=O)OC2CCCCC2)C(c2ccccc2F)NC(=O)N1 (stereo unspecified) is higher in inhibition: -2.42% for the first, -2.31% for the second.

Going from Cc1ccccc1CNC(=O)CCC(=O)N1Cc2ccccc2Oc2ncccc21 to CC(=O)c1ccc(N2CCN(C(=O)CCNC(=O)Cn3ccc4ccccc4c3=O)CC2)cc1, the inhibition rises from -3.43% to -0.18%.

Going from CCNS(=O)(=O)c1ccc(NC(=O)Nc2cccc(OC)c2)cc1 to CCOC(=O)c1cnc(SCC(=O)Nc2cccc(OC)c2)nc1N, the inhibition rises from -2.27% to -1.9%.

Compared with CCCCCCC(=O)Nc1nc(C)c(-c2csc(Nc3cc(Cl)ccc3OC)n2)s1, CCCCC(=O)Nc1nc(C)c(-c2csc(Nc3ccc(Cl)cc3)n2)s1 is higher in inhibition: -2.05% for the first, 0.37% for the second.

COc1ccc(C(=O)Nc2ccc(-n3nncc3C(C)(C)C)cc2)cc1 and COc1cc(NC(=O)c2ccc3c(c2)OCO3)ccc1NC(=O)c1cccs1 are the same in inhibition: -2.83% for the first, -2.83% for the second.

Going from O=C(CN1CCOc2ccccc21)N1CCC(Cc2ccccc2)CC1 to COc1ccc(C(O)(C2CCCCC2)C(CN2CCCC2)c2ccccc2)cc1 (stereo unspecified), the inhibition falls from -0.27% to -0.93%.

Going from CCOC(=O)c1c(C)[nH]c(C(=O)NCCN2CCOCC2)c1C to CCOCCCNC(=S)Nc1ccc2nc(N3CCN(CC)CC3)cc(C)c2c1, the inhibition falls from -0.4% to -2%.

Going from FC(F)(F)C1CCCN(c2nsc3ccccc23)C1 (stereo unspecified) to CN1C/C(=C/c2cccs2)C(=O)/C(=C\c2cccs2)C1, the inhibition rises from -3.15% to 0.42%.

First: Cc1cccc(C2=N/C(=C/c3cccs3)C(=O)O2)c1
Second: Cc1cc(/C=C2\SC(=O)N(C)C2=O)c(C)n1-c1cccc(C(=O)O)c1
The inhibition of the first is higher: -0.41% for the first, -1.7% for the second.

Compared with CCc1ccc(NC(=O)Cn2nnc(C(=O)NCc3ccc4c(c3)OCO4)c2N)cc1, Cc1ccccc1NC(=O)CN1C(=O)N/C(=C\c2cccn2-c2cccc(C(=O)O)c2)C1=O is lower in inhibition: 0.66% for the first, -2.07% for the second.

With CC1=C(C(=O)OCC2CCCCC2)C(c2ccc(F)cc2)NC(=O)N1 (stereo unspecified) the inhibition was 28.3% (active).
CCCCCCC(=O)Nc1nc(C)c(-c2csc(Nc3cccc(OC)c3)n2)s1 was tested, and the inhibition was 9.14% (active).
In the case of CCOC(=O)c1csc(NC(=O)Nc2cccc(OC)c2)n1, the inhibition is reported as 15.1% (active).
In the case of Clc1ccc(C2=CSC3=Nc4cccc5cccc(c45)N23)cc1, the inhibition is reported as 5.6% (active).
CSC1=N/C(=C\C=C\c2cccs2)C(=O)S1 was tested, and the inhibition was 12.2% (active).
With N#Cc1ccccc1CN1C(=O)S/C(=C/c2cccn2-c2cccc(C(=O)O)c2)C1=O the inhibition was 20.9% (active).
